Experiments:
ECV-304 = experiment: Protection of hydrogen peroxide-induced damage in ECV304 cells; format: functional, cell-based; conditions: Homo sapiens
Plasma = experiment: Inhibition of ADP-induced platelet aggregation in rabbit plasma at 200 uM; format: functional, Oryctolagus cuniculus; design: scale not given: the % may be the effect or the level left
Outline: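 Rabbit blood anticoagulated with 3.8% trisodium citrate, with ADP as inducer; blank and ADP-control cuvettes included. Platelet-rich plasma was taken from the supernatant after 270 g/5 min. Platelet-poor plasma came from re-spinning at 1000 g/10 min. Aggregation was read on an aggregometer and reported as mean platelet aggregation rate (A%), n = 6.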

Structure (SMILES) | EC50 (ECV-304) [µM] | Activity (Plasma) [%]
Cc1nc(C)c(CN2CCN(CCc3ccccc3)CC2)nc1C | 542 | 9.77
Cc1nc(C)c(CN2CCN(Cc3nc(C)c(C)nc3C)CC2)nc1C | 311 | 19.36
Cc1nc(C)c(CN2CCN(Cc3ccccc3Cl)CC2)nc1C | 405 | 9.67
Cc1nc(C)c(CN2CCN(Cc3ccc(Cl)cc3Cl)CC2)nc1C | 424 | 5.7
Cc1nc(C)c(C)nc1C [LIGUSTRAZINE] | 452 | 7.86
CCc1ccc(CN2CCN(Cc3nc(C)c(C)nc3C)CC2)cc1 | 375 | 13.56
Cc1nc(C)c(CN2CCN(C/C=C/c3ccccc3)CC2)nc1C | 428 | 8.36
Cc1nc(C)c(CN2CCN(Cc3ccccc3Br)CC2)nc1C | 784 | 7.68
Cc1nc(C)c(CN2CCN(Cc3cccc(C#N)c3)CC2)nc1C | 1110 | 14.19
Cc1nc(C)c(CN2CCN(Cc3ccc([N+](=O)[O-])cc3)CC2)nc1C | 299 | 14.22
Cc1nc(C)c(CN2CCN(c3ccccc3)CC2)nc1C | 665 | 21.43
Cc1nc(C)c(CN2CCNCC2)nc1C | 481 | 11.36
Cc1nc(C)c(CN2CCN(C(c3ccccc3)c3ccccc3)CC2)nc1C | 218 | 9.88
Cc1nc(C)c(CN2CCN(Cc3cccc(Cl)c3)CC2)nc1C | 503 | 10.56
Cc1nc(C)c(CN2CCN(C(c3ccccc3)c3ccc(Cl)cc3)CC2)nc1C (stereo unspecified) | 253 | 5.19
Cc1nc(C)c(CN2CCN(Cc3ccc(C#N)cc3)CC2)nc1C | 417 | 11.37
Cc1ccc(CN2CCN(Cc3nc(C)c(C)nc3C)CC2)cc1 | 328 | 17.69
Cc1nc(C)c(CN2CCN(Cc3ccc(Cl)cc3)CC2)nc1C | 339 | 12.31
Cc1nc(C)c(CN2CCN(Cc3ccc(C(C)(C)C)cc3)CC2)nc1C | 431 | 15.32
Cc1nc(C)c(CN2CCN(C(c3ccc(F)cc3)c3ccc(F)cc3)CC2)nc1C | 223 | 6.32
Cc1nc(C)c(CN2CCN(Cc3ccc(Br)cc3)CC2)nc1C | 845 | 13.26
Cc1nc(C)c(CN2CCN(Cc3ccccc3C#N)CC2)nc1C | 637 | 12.16
Cc1nc(C)c(CN2CCN(Cc3ccccc3)CC2)nc1C | 246 | 9.06
